Test results from ChEMBL document CHEMBL3085624, “Design, synthesis, and biological evaluation of novel investigational nonapeptide KISS1R agonists with testosterone-suppressive activity” (J Med Chem, 2013).
Calls of active or inactive are those of the source. The calls are words filed in the database; no cut-off is given here. Non-standard residues stand in square brackets, D forms with d. Residues, ends and D or L forms follow the SMILES beside them. 2Nal = N[C@@H](Cc1ccc2ccccc2c1)C(=O)O; Arg(Me) = CNC(=N)NCCC[C@H](N)C(=O)O; d3Pal = N[C@H](Cc1cccnc1)C(=O)O; Cha = N[C@@H](CC1CCCCC1)C(=O)O; azaGly = NNC(=O)O

Tests used:
KiSS-1 receptor [1] = biological target: KiSS-1 receptor (Rattus norvegicus, UniProt Q924U1); test: Binding affinity to rat KISS1R
Chain of KiSS-1 receptor (Rattus norvegicus, UniProt Q924U1) (Q924U1 whole entry): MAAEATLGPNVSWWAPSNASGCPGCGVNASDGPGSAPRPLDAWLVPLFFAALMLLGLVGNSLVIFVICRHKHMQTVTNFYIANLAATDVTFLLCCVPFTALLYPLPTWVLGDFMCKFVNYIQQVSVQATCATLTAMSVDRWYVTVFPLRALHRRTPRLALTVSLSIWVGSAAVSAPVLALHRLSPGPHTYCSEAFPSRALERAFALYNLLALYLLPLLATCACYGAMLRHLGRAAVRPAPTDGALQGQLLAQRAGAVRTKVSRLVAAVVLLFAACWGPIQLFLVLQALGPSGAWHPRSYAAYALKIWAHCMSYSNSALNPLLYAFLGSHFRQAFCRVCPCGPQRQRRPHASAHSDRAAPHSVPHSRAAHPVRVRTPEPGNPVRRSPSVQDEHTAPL

KiSS-1 receptor [2] = biological target: T1, KiSS-1 receptor (Homo sapiens, UniProt Q969F8); test: Binding affinity to human KISS1R expressed in CHO cell membranes
T1 sequence (Q969F8 whole entry): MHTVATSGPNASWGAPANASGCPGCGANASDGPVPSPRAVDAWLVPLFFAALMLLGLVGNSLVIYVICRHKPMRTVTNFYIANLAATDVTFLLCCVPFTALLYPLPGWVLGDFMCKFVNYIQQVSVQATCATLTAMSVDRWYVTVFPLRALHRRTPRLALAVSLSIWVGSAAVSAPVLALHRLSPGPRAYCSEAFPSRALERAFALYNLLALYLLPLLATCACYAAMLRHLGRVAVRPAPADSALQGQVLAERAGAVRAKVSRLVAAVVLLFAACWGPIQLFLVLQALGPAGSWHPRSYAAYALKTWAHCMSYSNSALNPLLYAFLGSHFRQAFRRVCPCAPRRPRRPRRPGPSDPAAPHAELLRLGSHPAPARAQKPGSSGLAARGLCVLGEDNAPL

[3] = Metabolic stability in mouse serum assessed as compound remaining at 0.1 mM after 1 hr by HPLC analysis; assay type: ADME; settings: read-out: Stability
Procedure, shortened: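 Pooled mouse serum (45 µL) spiked with 5 µL of 1 mM aqueous peptide, giving 0.1 mM initial, and incubated at 37 °C. Aliquots taken at time 0 and after 1 h, quenched by boiling 3 min. Peptide quantified by HPLC peak area. Percent remaining relative to time 0; three independent experiments.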

KiSS-1 receptor [4] = biological target: T1, KiSS-1 receptor; test: Agonist activity at recombinant human KISS1R expressed in CHO cells assessed as intracellular calcium mobilization incubated for 30 mins at 37 degC and 30 mins at room temperature by Fluo-4 NW staining-based FLIPR assay relative to Metastin (45 to 54); assay type: functional, cell-based
Procedure, shortened: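 CHO cells stably expressing human KISS1R seeded at 15,000 cells/well, cultured 24 h, then loaded with Fluo-4 Direct in HBSS with 4 mM probenecid and 0.1% BSA (30 min 37 °C, 30 min room temperature). Compounds from 10 µM DMSO stocks diluted in sample buffer and added. Fluorescence read for 2 min at 2 s intervals. Peak counts give agonist activity. EC50 expressed as ratio to metastin(45-54).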

Rattus norvegicus [5] = test: Suppression of testosterone in plasma of rat at 1 nmol/h, sc measured after 13 days by radioimmunoassay; assay type: functional, organism-based
Procedure, shortened: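 Male rats given peptide continuously at 1 nmol/h. Plasma testosterone measured after 6 and 13 days; detection limit 0.04 ng/mL.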

Rattus norvegicus [6] = test: Suppression of testosterone in plasma of Sprague-Dawley rat at 2 nmol/h, sc measured after 6 days by radioimmunoassay; assay type: functional
Procedure, shortened: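 9-week-old male CD(SD)IGS or Copenhagen rats (5/group) given peptide in distilled water by subcutaneous dorsal ALZET osmotic pump (2 mM, 0.001 mL/h) for 6 days; water-pump controls. Plasma (aprotinin/EDTA) testosterone measured by RIA on 0.05 mL. Values below detection limit (0.04 ng/mL) set to 0.04; results expressed as percent of control.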

Structure (SMILES) | Ki (KiSS-1 receptor [1]) | Ki (KiSS-1 receptor [2]) | remaining at 1 h, 100 µM [3] | fold change (FC) (KiSS-1 receptor [4]) | Activity (Rattus norvegicus [5]) | Activity (Rattus norvegicus [6])
CNC(N)=NCCC[C@H](NC(=O)[C@H](CC(C)C)NC(=O)NNC(=O)[C@H](Cc1ccccc1)NC(=O)[C@H](CO)NC(=O)[C@H](CC(N)=O)NC(=O)[C@@H](NC(=O)[C@@H](CC(N)=O)NC(=O)[C@H](N)Cc1ccc(O)cc1)[C@@H](C)O)C(=O)N[C@@H](Cc1ccccc1)C(N)=O | 0.25 nM | 0.29 nM | 65.8% |  |  | 
CNC(N)=NCCC[C@H](NC(=O)[C@H](CC(C)C)NC(=O)NNC(=O)[C@H](Cc1ccccc1)NC(=O)[C@H](CO)NC(=O)[C@H](CC(N)=O)NC(=O)[C@H](Cc1ccccc1)NC(=O)[C@H](N)Cc1ccc(O)cc1)C(=O)N[C@@H](Cc1ccccc1)C(N)=O | 0.15 nM | 0.086 nM |  |  |  | 
CNC(N)=NCCC[C@H](NC(=O)[C@H](CC(C)C)NC(=O)NNC(=O)[C@H](Cc1ccccc1)NC(=O)[C@H](CO)NC(=O)[C@H](CC(N)=O)NC(=O)[C@H](Cc1ccncc1)NC(=O)[C@@H](CC(N)=O)NC(=O)[C@@H](N)Cc1ccc(O)cc1)C(=O)N[C@@H](Cc1ccccc1)C(N)=O | 0.16 nM | 0.21 nM |  |  |  | 
CNC(=N)NCCC[C@H](NC(=O)[C@H](CC(C)C)NC(=O)NNC(=O)[C@H](Cc1ccccc1)NC(=O)[C@H](CO)NC(=O)[C@H](CC(N)=O)NC(=O)[C@@H](NC(=O)[C@H](N)Cc1ccc(O)cc1)[C@@H](C)O)C(=O)N[C@@H](Cc1ccccc1)C(N)=O (H-[dY]TNSF[azaGly]L[Arg(Me)]F-NH2) | 0.24 nM | 0.2 nM |  | 8.9 |  | 
CNC(N)=NCCC[C@H](NC(=O)[C@H](CC(C)C)NC(=O)NNC(=O)[C@H](Cc1ccccc1)NC(=O)[C@H](CO)NC(=O)[C@H](CC(N)=O)NC(=O)[C@H](Cc1ccccc1)NC(=O)[C@H](N)Cc1cccnc1)C(=O)N[C@@H](Cc1ccccc1)C(N)=O | 0.28 nM | 0.2 nM |  |  |  | 
CNC(=N)NCCC[C@H](NC(=O)[C@H](CC(C)C)NC(=O)NNC(=O)[C@H](Cc1ccccc1)NC(=O)[C@H](CO)NC(=O)[C@H](CC(N)=O)NC(=O)[C@H](CC1CCCCC1)NC(=O)[C@@H](CC(N)=O)NC(=O)[C@H](N)Cc1cccnc1)C(=O)N[C@@H](Cc1ccccc1)C(N)=O (H-[d3Pal][dN][Cha]NSF[azaGly]L[Arg(Me)]F-NH2) | 0.18 nM | 0.2 nM |  | 10 |  | 
CNC(N)=NCCC[C@H](NC(=O)[C@H](CC(C)C)NC(=O)NNC(=O)[C@H](Cc1ccccc1)NC(=O)[C@H](CO)NC(=O)[C@H](CC(N)=O)NC(=O)[C@H](CO)NC(=O)[C@H](N)Cc1ccc(O)cc1)C(=O)N[C@@H](Cc1ccccc1)C(N)=O (H-[dY]SNSF[azaGly]L[Arg(Me)]F-NH2) | 0.3 nM | 0.21 nM |  |  |  | 
CNC(=N)NCCC[C@H](NC(=O)[C@H](CC(C)C)NC(=O)NNC(=O)[C@H](Cc1ccccc1)NC(=O)[C@H](CO)NC(=O)[C@H](CC(N)=O)NC(=O)[C@H](Cc1c[nH]c2ccccc12)NC(=O)[C@H](CC(N)=O)NC(=O)[C@H](N)Cc1cccnc1)C(=O)N[C@@H](Cc1ccccc1)C(N)=O (H-[d3Pal]NWNSF[azaGly]L[Arg(Me)]F-NH2) | 0.14 nM | 0.12 nM |  | 2.3 |  | 
CCNC(=O)[C@@H]1CCCN1C(=O)[C@H](CCCNC(=N)N)NC(=O)[C@H](CC(C)C)NC(=O)[C@@H](CC(C)C)NC(=O)[C@H](Cc1ccc(O)cc1)NC(=O)[C@H](CO)NC(=O)[C@H](Cc1c[nH]c2ccccc12)NC(=O)[C@H](Cc1c[nH]cn1)NC(=O)[C@@H]1CCC(=O)N1 |  |  |  |  | Active | 
CNC(=N)NCCC[C@H](NC(=O)[C@H](CC(C)C)NC(=O)NNC(=O)[C@H](Cc1ccccc1)NC(=O)[C@H](CO)NC(=O)[C@H](CC(N)=O)NC(=O)[C@H](Cc1c[nH]c2ccccc12)NC(=O)[C@H](CC(N)=O)NC(=O)[C@@H](C)N)C(=O)N[C@@H](Cc1ccccc1)C(N)=O (H-[dA]NWNSF[azaGly]L[Arg(Me)]F-NH2) | 0.52 nM | 0.51 nM |  | 4.9 |  | 
CNC(=N)NCCC[C@H](NC(=O)[C@H](CC(C)C)NC(=O)CNC(=O)[C@H](Cc1ccccc1)NC(=O)[C@H](CO)NC(=O)[C@H](CC(N)=O)NC(=O)[C@H](Cc1c[nH]c2ccccc12)NC(=O)[C@H](CC(N)=O)NC(=O)[C@H](N)Cc1ccc(O)cc1)C(=O)N[C@@H](Cc1ccccc1)C(N)=O |  |  |  | 0.93 |  | Active

More lines, main results first:

Ki (KiSS-1 receptor [1]) | Ki (KiSS-1 receptor [2]) | remaining at 1 h, 100 µM [3] | fold change (FC) (KiSS-1 receptor [4]) | Structure (SMILES) | Activity (Rattus norvegicus [5]) | Activity (Rattus norvegicus [6])
0.093 nM | 0.086 nM |  |  | CNC(N)=NCCC[C@H](NC(=O)[C@H](CC(C)C)NC(=O)NNC(=O)[C@H](Cc1ccccc1)NC(=O)[C@H](CO)NC(=O)[C@H](CC(N)=O)NC(=O)[C@H](Cc1c[nH]c2ccccc12)NC(=O)[C@@H](CO)NC(=O)[C@H](N)Cc1ccc(O)cc1)C(=O)N[C@@H](Cc1ccccc1)C(N)=O |  | 
0.059 nM | 0.044 nM | 43.4% | 2.4 | CNC(=N)NCCC[C@H](NC(=O)[C@H](CC(C)C)NC(=O)NNC(=O)[C@H](Cc1ccccc1)NC(=O)[C@H](CO)NC(=O)[C@H](CC(N)=O)NC(=O)[C@H](Cc1c[nH]c2ccccc12)NC(=O)[C@H](N)Cc1ccc(O)cc1)C(=O)N[C@@H](Cc1ccccc1)C(N)=O (H-[dY]WNSF[azaGly]L[Arg(Me)]F-NH2) |  | 
0.13 nM | 0.12 nM |  | 14 | CC[C@H](C)[C@H](NC(=O)[C@H](N)Cc1ccc(O)cc1)C(=O)N[C@@H](CC(N)=O)C(=O)N[C@@H](CO)C(=O)N[C@@H](Cc1ccccc1)C(=O)NNC(=O)N[C@@H](CC(C)C)C(=O)N[C@@H](CCCNC(=N)NC)C(=O)N[C@@H](Cc1ccccc1)C(N)=O (H-[dY]INSF[azaGly]L[Arg(Me)]F-NH2) |  | 
0.12 nM | 0.12 nM | 24.7% |  | CNC(N)=NCCC[C@H](NC(=O)[C@H](CC(C)C)NC(=O)NNC(=O)[C@H](Cc1ccccc1)NC(=O)[C@H](CO)NC(=O)[C@H](CC(N)=O)NC(=O)[C@H](Cc1ccccc1)NC(=O)[C@@H](CC(N)=O)NC(=O)[C@H](N)Cc1ccc(O)cc1)C(=O)N[C@@H](Cc1ccccc1)C(N)=O (H-[dY][dN]FNSF[azaGly]L[Arg(Me)]F-NH2) |  | 
0.11 nM | 0.065 nM |  | 4.5 | CNC(=N)NCCC[C@H](NC(=O)[C@H](CC(C)C)NC(=O)NNC(=O)[C@H](Cc1ccccc1)NC(=O)[C@H](CO)NC(=O)[C@H](CC(N)=O)NC(=O)[C@@H](Cc1c[nH]c2ccccc12)NC(=O)[C@H](N)Cc1ccc(O)cc1)C(=O)N[C@@H](Cc1ccccc1)C(N)=O (H-[dY][dW]NSF[azaGly]L[Arg(Me)]F-NH2) |  | 
0.043 nM | 0.033 nM |  | 6.2 | CNC(=N)NCCC[C@H](NC(=O)[C@H](CC(C)C)NC(=O)NNC(=O)[C@H](Cc1ccccc1)NC(=O)[C@H](CO)NC(=O)[C@H](CC(N)=O)NC(=O)[C@H](Cc1c[nH]c2ccccc12)NC(=O)[C@@H](Cc1cnc[nH]1)NC(=O)[C@H](N)Cc1ccc(O)cc1)C(=O)N[C@@H](Cc1ccccc1)C(N)=O |  | 
0.051 nM | 0.032 nM |  |  | CNC(N)=NCCC[C@H](NC(=O)[C@H](CC(C)C)NC(=O)NNC(=O)[C@H](Cc1ccccc1)NC(=O)[C@H](CO)NC(=O)[C@H](CC(N)=O)NC(=O)[C@H](Cc1ccc2ccccc2c1)NC(=O)[C@H](N)Cc1ccc(O)cc1)C(=O)N[C@@H](Cc1ccccc1)C(N)=O (H-[dY][2Nal]NSF[azaGly]L[Arg(Me)]F-NH2) |  | 
0.095 nM | 0.11 nM |  |  | CNC(N)=NCCC[C@H](NC(=O)[C@H](CC(C)C)NC(=O)NNC(=O)[C@H](Cc1ccccc1)NC(=O)[C@H](CO)NC(=O)[C@H](CC(N)=O)NC(=O)[C@H](Cc1ccncc1)NC(=O)[C@@H](CC(N)=O)NC(=O)[C@H](N)Cc1ccc(O)cc1)C(=O)N[C@@H](Cc1ccccc1)C(N)=O |  | 
0.076 nM | 0.055 nM |  | 17 | CNC(=N)NCCC[C@H](NC(=O)[C@H](CC(C)C)NC(=O)NNC(=O)[C@H](Cc1ccccc1)NC(=O)[C@H](CO)NC(=O)[C@H](CC(N)=O)NC(=O)[C@H](CC1CCCCC1)NC(=O)[C@@H](CC(N)=O)NC(=O)[C@H](N)Cc1ccc(O)cc1)C(=O)N[C@@H](Cc1ccccc1)C(N)=O (H-[dY][dN][Cha]NSF[azaGly]L[Arg(Me)]F-NH2) |  | 
0.12 nM | 0.12 nM |  |  | CNC(N)=NCCC[C@H](NC(=O)[C@H](CC(C)C)NC(=O)NNC(=O)[C@H](Cc1ccccc1)NC(=O)[C@H](CO)NC(=O)[C@H](CC(N)=O)NC(=O)[C@@H](Cc1ccncc1)NC(=O)[C@H](CC(N)=O)NC(=O)[C@H](N)Cc1ccc(O)cc1)C(=O)N[C@@H](Cc1ccccc1)C(N)=O |  | 
